The results in this text go back to PubChem BioAssay.

Assay [1] in a line: thallium flux activation in parental CHO cells, counter-screen for KCNQ1 potentiator project (AID 493006). The settings on record: parental CHO-K1 cells, FluxOR thallium flux, at 10 µM; stronger effect = higher value. Put shortly:
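Assay system: Untransfected host CHO-K1 cells with FluxOR thallium dye | Probe or stimulus: Potassium/thallium depolarization pulse | Schedule: Overnight 37 °C plating, 90 min RT dye, 20 min compound | Detection: Kinetic thallium-flux fluorescence | Read-out: Max-minus-min fluorescence over baseline, percent of buffer-to-R-L3 span | Benchmarks: Low control buffer, high control R-L3 activator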
For orientation: A counterscreen serves to expose hits that act by an unwanted route or on another target.

Assay [2] has as its target Potassium voltage-gated channel subfamily KQT member 1 (Homo sapiens) (UniProt P51787). In words: KCNQ1 potassium channel potentiators, confirmation, FluxOR thallium flux, CHO cells, duplicates (AID 493007;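 active means potentiation averaged over duplicate wells exceeding buffer-only control mean by more than 3 SD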;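 on outcome: cells depolarized by a potassium plus thallium sulfate stimulus after compound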). The settings on record: KCNQ1 cell line, FluxOR thallium flux fluorescence, at 10 µM; stronger effect = higher value, % of reference activator effect, buffer zero. The essentials: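 Material: KCNQ1-expressing CHO cell line; Incubation: FluxOR dye loading 90 min, compound exposure 20 min, room temperature; Detection: FluxOR Tl+ flux fluorescence, 10 s baseline plus 110 s recording; Read-out: percent activation between buffer and R-L3 responses; Control set: buffer-only wells as 0% and R-L3 activator as 100%; Replication: duplicate wells per compound.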

The target in assay [3] is Potassium voltage-gated channel subfamily KQT member 2 (Rattus norvegicus) (UniProt O88943). In words: rat KCNQ2 channel potentiation, selectivity assay for KCNQ1 potentiator project, KCNQ2-CHO-K1 cells (AID 493009;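 active means mean duplicate potentiation above the buffer control mean plus 5 SD of buffer wells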;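 further: assay conditions were tuned for KCNQ1 rather than KCNQ2 modulators; signal is max minus min fluorescence divided by baseline after thallium stimulus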). The settings on record: FluxOR thallium flux fluorescence, at 10 µM; stronger effect = higher value, scaled: buffer 0, activator control 100.
Chain of Potassium voltage-gated channel subfamily KQT member 2 (Rattus norvegicus) (O88943 whole entry, looked up): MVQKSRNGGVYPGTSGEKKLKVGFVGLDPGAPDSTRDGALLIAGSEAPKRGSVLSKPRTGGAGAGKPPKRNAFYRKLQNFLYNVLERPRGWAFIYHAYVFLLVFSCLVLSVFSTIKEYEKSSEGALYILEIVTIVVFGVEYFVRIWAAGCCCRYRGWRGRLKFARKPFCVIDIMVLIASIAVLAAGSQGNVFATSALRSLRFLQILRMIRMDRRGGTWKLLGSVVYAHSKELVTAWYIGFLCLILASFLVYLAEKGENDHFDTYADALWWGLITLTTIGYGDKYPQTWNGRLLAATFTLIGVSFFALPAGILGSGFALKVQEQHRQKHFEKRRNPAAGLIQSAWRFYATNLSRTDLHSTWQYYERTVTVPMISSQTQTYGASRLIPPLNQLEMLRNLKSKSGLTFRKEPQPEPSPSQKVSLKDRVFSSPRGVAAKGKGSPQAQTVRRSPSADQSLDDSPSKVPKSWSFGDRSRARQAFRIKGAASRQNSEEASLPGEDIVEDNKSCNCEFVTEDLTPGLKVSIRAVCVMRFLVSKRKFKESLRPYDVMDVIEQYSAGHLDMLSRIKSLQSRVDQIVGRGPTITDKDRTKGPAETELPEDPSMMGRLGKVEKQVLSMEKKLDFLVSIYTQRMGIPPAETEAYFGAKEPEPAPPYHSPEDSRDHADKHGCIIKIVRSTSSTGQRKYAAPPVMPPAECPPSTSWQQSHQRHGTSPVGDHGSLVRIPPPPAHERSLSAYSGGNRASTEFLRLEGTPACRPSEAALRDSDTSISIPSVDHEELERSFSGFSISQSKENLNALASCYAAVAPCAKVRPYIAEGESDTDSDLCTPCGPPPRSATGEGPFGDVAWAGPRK
The target in assay [4] is Potassium voltage-gated channel subfamily KQT member 1 (Homo sapiens) (UniProt P51787). In words: KCNQ1 channel current potentiators, confirmation, orthogonal assay for KCNQ1 potentiator project, IonWorks patch clamp, KCNQ1-CHO cells (AID 493184;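 active means current rise at least 3 SD above the untreated control mean in each of two repeat wells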). Particulars: automated patch clamp current, at 10 µM; stronger effect = higher value. The essentials:
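assay system = KCNQ1-expressing CHO cells | medium = external bath solution at pH 7.4 | probe or stimulus = 2,000 ms depolarization, -90 to +40 mV | compound dosing = 10 µM final, single point | measured by = automated voltage clamp, amphotericin B perforated patch | measure = percent current increase versus pre-compound level | replication = duplicates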

Each structure is given as a SMILES string. Calls of active or inactive are those of the source.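 How the source made its calls, unless noted: active means duplicate-averaged activation above buffer control mean plus 5 SD of those controls; inactive means the rest.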

Chain of Potassium voltage-gated channel subfamily KQT member 1 (Homo sapiens) (P51787 whole entry, looked up): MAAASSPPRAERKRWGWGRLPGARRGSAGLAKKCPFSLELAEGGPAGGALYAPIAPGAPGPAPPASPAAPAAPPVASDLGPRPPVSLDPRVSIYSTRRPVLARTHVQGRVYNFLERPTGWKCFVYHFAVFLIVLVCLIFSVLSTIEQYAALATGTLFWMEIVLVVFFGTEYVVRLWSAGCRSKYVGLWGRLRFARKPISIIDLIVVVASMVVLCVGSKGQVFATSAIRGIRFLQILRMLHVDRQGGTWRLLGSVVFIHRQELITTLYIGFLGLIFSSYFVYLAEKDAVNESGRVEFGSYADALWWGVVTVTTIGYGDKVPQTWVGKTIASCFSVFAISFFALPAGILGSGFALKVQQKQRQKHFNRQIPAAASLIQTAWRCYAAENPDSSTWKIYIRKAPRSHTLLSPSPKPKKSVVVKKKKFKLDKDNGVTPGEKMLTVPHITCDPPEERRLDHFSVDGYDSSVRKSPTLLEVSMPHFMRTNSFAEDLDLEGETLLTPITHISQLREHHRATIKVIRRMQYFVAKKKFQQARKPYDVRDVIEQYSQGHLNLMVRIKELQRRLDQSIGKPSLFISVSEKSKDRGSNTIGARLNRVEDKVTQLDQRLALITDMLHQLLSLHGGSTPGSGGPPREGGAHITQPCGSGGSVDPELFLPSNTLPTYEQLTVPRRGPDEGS

On to `Cc1cccc2sc(N(CCCN(C)C)C(=O)CCS(=O)(=O)c3ccccc3)nc12`, for which the outcome in assay [1], in assay [2], in assay [3] and in assay [4] was inactive.

With `CSC(=S)N/N=C(\C)c1ccc(Br)cc1`, the activation in assay [1] was 309% (active). For the same compound, the potentiation in assay [2] is 132% (active); in assay [3], 258% (active). Further, the result in assay [4] was inactive.

Consider `O=C(COc1cccnc1[N+](=O)[O-])Nc1cccc(S(=O)(=O)N2CCCCC2)c1`, for which the outcome in assay [1], in assay [2], in assay [3] and in assay [4] was inactive.

For `C=CCN(CC=C)C(=S)NC(=O)c1ccc(C)c(Br)c1`, the activation in assay [1] is 779% (active). Also, the potentiation is 270% (active) in assay [2] and 688% (active) in assay [3]. Besides, the result in assay [4] was inactive.

On to `Cc1ccc(C(=O)NC(=S)N(C)Cc2ccccc2)cc1`, for which, in assay [1], the activation is 146% (active). The potentiation was 46% (active) in assay [2] and 178% (active) in assay [3]. The result in assay [4] was inactive.

For the compound `O=C(CSc1nc2cc(Cl)ccc2s1)c1ccco1`, the result in assay [1], in assay [3] and in assay [4] was inactive. Besides, the potentiation in assay [2] is 24% (active).

Take `Cc1sc2ncnc(SCC(=O)NC(=O)c3cccn3C)c2c1C`: the activation in assay [1] is 170% (active). In addition, the potentiation in assay [2] was 28.5% (active); in assay [3] it was 201% (active). For the same compound, in assay [4], the result was inactive.

With `CCCCc1nc2sc3c(SCCN(C)C)ncnc3c2c2c1CCC2`, the activation in assay [1] was 207% (active). Besides, the values for the potentiation in assay [2] and in assay [3] were 122% (active) and 183% (active), respectively. Further, in assay [4], the outcome was inactive.

Consider `O=C1c2ccccc2NC(c2ccccc2O)N1O` (stereo not given), for which the activation in assay [1] is 248% (active). Further, the values for the potentiation in assay [2] and in assay [3] were 82% (active) and 262% (active), respectively. The result in assay [4] was inactive.

Regarding `CCOc1ccc(NC(=O)C2CCN(S(=O)(=O)c3cccnc3)CC2)cc1`, the result in assay [1], in assay [2], in assay [3] and in assay [4] was inactive.

On to `COC(=O)c1c(NC(=O)c2ccccc2)sc(C(=O)c2ccccc2)c1C`, for which the outcome in assay [1], in assay [2], in assay [3] and in assay [4] was inactive.

In the case of `Nc1nc(COc2ccccc2C=O)nc(Nc2ccccc2)n1`, the outcome in assay [1], in assay [2], in assay [3] and in assay [4] was inactive.

As to `C=CCn1c(O)c(N=NC(=S)Nc2cccc(OC)c2)c2ccccc21`, in assay [1], the activation is 186% (active). Besides, the potentiation is 85.5% (active) in assay [2] and 271% (active) in assay [3]. The outcome in assay [4] was inactive.

Consider `Cc1ccc(C(C#N)c2ccc3c(C(F)(F)F)cc(C(F)(F)F)nc3n2)cc1` (stereo not given), for which the activation in assay [1] was 150% (active). Also, the potentiation in assay [2] was 114% (active); in assay [3], 222% (active). For the same compound, in assay [4], the result was inactive.

Take `O=C(C1=C(O)C(=O)N(CC2CCCO2)C1c1ccc(Cl)cc1Cl)c1ccco1` (stereo not given): the result in assay [1], in assay [2], in assay [3] and in assay [4] was inactive.

As for `CCOc1ccc2nc(N3C(=O)/C(=C/c4ccccc4)NC3=S)sc2c1`, the activation in assay [1] was 442% (active). Moreover, the potentiation in assay [2] was 367% (active); in assay [3], 700% (active). The result in assay [4] was inactive.

Regarding `COc1ccc(C)cc1-n1c(SCC(=O)Nc2cc(C)on2)nc2ccccc2c1=O`, the outcome in assay [1], in assay [2], in assay [3] and in assay [4] was inactive.

`CSc1ccccc1C(=O)NC1CCCc2ccccc21` (stereo not given): the outcome in assay [1], in assay [2], in assay [3] and in assay [4] was inactive.

For `COc1ccc2c(c1)cc(C)c1nnc(SCC(=O)N3CCN(C(=O)c4ccco4)CC3)n12`, the result in assay [1], in assay [2], in assay [3] and in assay [4] was inactive.

As for `Cn1ncc([N+](=O)[O-])c1C(=O)N/N=C/c1ccc(F)cc1`, the outcome in assay [1], in assay [2], in assay [3] and in assay [4] was inactive.

With `Cc1cccc(NC(=S)NC(=O)c2cc(-c3ccccc3)nc3ccccc23)c1`, the result in assay [1], in assay [3] and in assay [4] was inactive. Moreover, in assay [2], the potentiation is 32% (active).

As for `Cc1cc(/C=C2\C(=N)N3N=C(c4ccco4)SC3=NC2=O)c(C)n1Cc1ccccc1`, the outcome in assay [1], in assay [3] and in assay [4] was inactive. Besides, the potentiation in assay [2] is 37% (active).

On to `CCCN(C(=O)c1cn(-c2ccccc2)nc1-c1ccc(OC)cc1)C1CCS(=O)(=O)C1` (stereo not given), for which the outcome in assay [1], in assay [2], in assay [3] and in assay [4] was inactive.

For `CCc1ccc(/C=C/C(=O)c2cc(Br)ccc(=O)c2O)cc1`, the activation in assay [1] was 203% (active). Further, the potentiation was 140% (active) in assay [2] and 296% (active) in assay [3]. Also, the outcome in assay [4] was inactive.

`COC(=O)CSc1nc(N)c2c3c(sc2n1)C(c1ccccc1)SC(c1ccccc1)C3` (stereo not given): the outcome in assay [1], in assay [2], in assay [3] and in assay [4] was inactive.

As for `O=C(NC(=S)N1CCN(Cc2ccc3c(c2)OCO3)CC1)c1cccc(Br)c1`, the activation in assay [1] is 314% (active). Further, the values for the potentiation in assay [2] and in assay [3] were 123% (active) and 349% (active), respectively. Moreover, the result in assay [4] was inactive.

`CCOc1ccc(NC(=O)Cn2nnc(-c3ccccc3NC(=O)c3cccs3)n2)cc1`: the result in assay [1], in assay [2], in assay [3] and in assay [4] was inactive.

On to `CCCCn1c(SCC(=O)/C(C#N)=C(\C)N)nc2ccccc2c1=O`, for which the result in assay [1], in assay [2], in assay [3] and in assay [4] was inactive.

Take `CCOC(=O)c1ccc(-c2ccc(C3Nc4ccccc4C(=O)N3O)o2)cc1` (stereo not given): the outcome in assay [1], in assay [2], in assay [3] and in assay [4] was inactive.

`OC[C@H]1O[C@H](OC[C@H]2O[C@H](OC[C@H]3O[C@H](O[C@]4(CO)O[C@H](CO)[C@@H](O)[C@@H]4O)[C@H](O)[C@@H](O)[C@@H]3O)[C@H](O)[C@@H](O)[C@H]2O)[C@H](O)[C@@H](O)[C@H]1O`: the outcome in assay [1], in assay [2], in assay [3] and in assay [4] was inactive.
